Results: ChEMBL document CHEMBL4190388, “Discovery and Optimization of Indolyl-Containing 4-Hydroxy-2-Pyridone Type II DNA Topoisomerase Inhibitors Active against Multidrug Resistant Gram-negative Bacteria” (J Med Chem, 2018)
In brackets after ≈: the same amount, converted by molar mass.

What was measured:
Escherichia coli [1] = assay: Antibacterial activity against Escherichia coli infected in cyclophosphamide treated neutropenic CD1 mouse septicemia model assessed as mouse survival at 20 mg/kg, iv dosed at 1 hr post infection followed by redosing at 5 hrs post infection measured at 96 hrs post infection relative to control; type: functional
Outline: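 Female CD-1 mice were made neutropenic with cyclophosphamide ip, 150 mg/kg on day −4 and 100 mg/kg on day −1. […] Compound was given iv in 3% DMSO/saline at 1 and 5 h postinfection, n = 6 per group. Percent survival was scored at 96 h postinfection.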

Escherichia coli [2] = assay: Antibacterial activity against wild type Escherichia coli by broth microdilution method; type: functional
Outline: (§1)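 MICs were determined by CLSI broth methods, except that organisms were grown in brain–heart–infusion medium. The panel comprised wild-type and resistant E. coli and A. baumannii strains, including 12 strains whose details are given by reference.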

Acinetobacter baumannii [3] = assay: Antibacterial activity against beta-lactam resistant Acinetobacter baumannii by broth microdilution method; type: functional; conditions: Acinetobacter baumannii; for MIC: read-out: MIC; outline: as §1
Acinetobacter baumannii [4] = assay: Antibacterial activity against carbapenem resistant Acinetobacter baumannii by broth microdilution method; type: functional; conditions: Acinetobacter baumannii; for MIC: read-out: MIC; outline: as §1
Acinetobacter baumannii [5] = assay: Antibacterial activity against quinolone resistant Acinetobacter baumannii by broth microdilution method; type: functional; conditions: Acinetobacter baumannii; for MIC: read-out: MIC; outline: as §1
Escherichia coli [6] = assay: Antibacterial activity against wild type Escherichia coli ATCC 25922 by CLSI M100-S17 protocol based method; type: functional
Escherichia coli [7] = assay: Antibacterial activity against quinolone resistant Escherichia coli by broth microdilution method; type: functional; conditions: Escherichia coli; for MIC: read-out: MIC; outline: as §1
Acinetobacter baumannii [8] = assay: Antibacterial activity against wild type Acinetobacter baumannii by broth microdilution method; type: functional; outline: as §1
Escherichia coli [9] = assay: Antibacterial activity against beta-lactam resistant Escherichia coli by broth microdilution method; type: functional; conditions: Escherichia coli; for MIC: read-out: MIC; outline: as §1
[10] = Fraction unbound in mouse plasma at 1 uM by equilibrium dialysis method; type: ADME, cell-free
Escherichia coli [11] = assay: Antibacterial activity against wild type Escherichia coli ATCC 25922 in presence of HSA by CLSI M100-S17 protocol based method; type: functional
Escherichia coli [12] = assay: Antibacterial activity against fluoroquinolone resistant Escherichia coli SKM18 by CLSI M100-S17 protocol based method; type: functional
Klebsiella pneumoniae = assay: Antibacterial activity against wild type Klebsiella pneumoniae ATCC 35657 by CLSI M100-S17 protocol based method; type: functional
Escherichia coli [13] = assay: Antibacterial activity against aminoglycoside resistant Escherichia coli by broth microdilution method; type: functional; conditions: Escherichia coli; for MIC: read-out: MIC; outline: as §1
Escherichia coli [14] = assay: Antibacterial activity against quinolone resistance Escherichia coli isolate ELZ4251 harboring gyrA/parC mutant by CLSI M100-S17 protocol based method; type: functional
Acinetobacter baumannii [15] = assay: Antibacterial activity against fluoroquinolone resistant Acinetobacter baumannii isolate MMX2240 by CLSI M100-S17 protocol based method; type: functional
Acinetobacter baumannii [16] = assay: Antibacterial activity against multidrug resistant Acinetobacter baumannii by broth microdilution method; type: functional; conditions: Acinetobacter baumannii; for MIC: read-out: MIC; outline: as §1
Acinetobacter baumannii [17] = assay: Antibacterial activity against wild type Acinetobacter baumannii ATCC BAA-747 by CLSI M100-S17 protocol based method; type: functional
Acinetobacter baumannii [18] = assay: Antibacterial activity against aminoglycoside resistant Acinetobacter baumannii by broth microdilution method; type: functional; conditions: Acinetobacter baumannii; for MIC: read-out: MIC; outline: as §1
Escherichia coli [19] = assay: Antibacterial activity against multidrug resistant Escherichia coli by broth microdilution method; type: functional; conditions: Escherichia coli; for MIC: read-out: MIC; outline: as §1
Escherichia coli [20] = assay: Selectivity ratio of MIC for wild type Escherichia coli ATCC 25922 in presence of HSA to MIC for wild type Escherichia coli ATCC 25922; type: functional
Mus musculus [21] = assay: AUC (0 to 24 hrs) in CD1 mouse plasma at 10 mg/kg, iv by LC-MS/MS analysis; type: ADME, organism-based; parameters: time < 24 hr, dose 10 mg/kg, route intravenous; conditions: in vivo
Outline: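 CD-1 mice given a single 10 mg/kg iv dose (n = 3), in either 10% DMSO plus 1% Tween 80 in pH 8.0 phosphate buffer or 20% (2-hydroxypropyl)-β-cyclodextrin in pH 4.0 citrate buffer; plasma exposure measured.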

[22] = Oral bioavailability in CD1 mouse plasma by LC-MS/MS analysis; type: ADME, organism-based
Mus musculus [23] = assay: Volume of distribution at steady state in CD1 mouse plasma at 10 mg/kg, iv by LC-MS/MS analysis; type: ADME, organism-based; conditions: in vivo
Mus musculus [24] = assay: Terminal half life in CD1 mouse plasma at 10 mg/kg, iv by LC-MS/MS analysis; type: ADME, organism-based; conditions: in vivo
Escherichia coli [25] = assay: Bactericidal activity against wild type Escherichia coli ATCC 25922 assessed as reduction of bacterial load after 24 hrs by time kill assay; type: functional, organism-based
[26] = Inhibition of His tagged Escherichia coli ATCC 25922 DNA gyrase A expressed in Escherichia coli BL21 (DE3) pLysS cells assessed as reduction in enzyme-mediated supercoiling of relaxed plasmid DNA pNO1 after 30 mins in presence of biotinylated TFO1 by fluorescence assay
Acinetobacter baumannii [27] = assay: Bactericidal activity against wild type Acinetobacter baumannii ATCC BAA-747 assessed as reduction of bacterial load after 24 hrs by time kill assay; type: functional, organism-based
Acinetobacter baumannii [28] = assay: Bactericidal activity against wild type Acinetobacter baumannii ATCC BAA-747 assessed as reduction of bacterial load at 0.25 to 4 times MIC after 2 hrs by time kill assay; type: functional
Escherichia coli [29] = assay: Bactericidal activity against wild type Escherichia coli ATCC 25922 assessed as reduction of bacterial load at 0.25 to 8 times MIC after 2 hrs by time kill assay; type: functional

## Cn1c(CN2CCCC2)cc2cc3c(cc21)OCCc1c-3[nH]c(=O)c(C(=O)O)c1O
Escherichia coli [1]
  survival at 20 mg/kg: 83%
Escherichia coli [2]
  MIC50: 0.5 µg/mL (≈ 1.22 µM)
  MIC90: 1 µg/mL (≈ 2.44 µM)
Acinetobacter baumannii [3]
  MIC50: 2 µg/mL (≈ 4.88 µM)
  MIC90: 8 µg/mL (≈ 19.5 µM)
  MIC: 0.12 to 16 µg/mL (≈ 0.293 to 39.1 µM)
Acinetobacter baumannii [4]
  MIC50: 2 µg/mL (≈ 4.88 µM)
  MIC90: 8 µg/mL (≈ 19.5 µM)
  MIC: 0.12 to 16 µg/mL (≈ 0.293 to 39.1 µM)
Acinetobacter baumannii [5]
  MIC50: 2 µg/mL (≈ 4.88 µM)
  MIC90: 8 µg/mL (≈ 19.5 µM)
  MIC: 0.12 to 16 µg/mL (≈ 0.293 to 39.1 µM)
Escherichia coli [6]
  MIC: 2 µg/mL (≈ 4.88 µM)
Escherichia coli [7]
  MIC50: 0.5 µg/mL (≈ 1.22 µM)
  MIC90: 1 µg/mL (≈ 2.44 µM)
  MIC: 0.25 to 1 µg/mL (≈ 0.611 to 2.44 µM)
Acinetobacter baumannii [8]
  MIC50: 2 µg/mL (≈ 4.88 µM)
  MIC90: 8 µg/mL (≈ 19.5 µM)
Escherichia coli [9]
  MIC50: 0.5 µg/mL (≈ 1.22 µM)
  MIC90: 1 µg/mL (≈ 2.44 µM)
  MIC: 0.25 to 1 µg/mL (≈ 0.611 to 2.44 µM)
[10]
  Fu: 0.18
Escherichia coli [11]
  MIC: 3.9 µg/mL
Escherichia coli [12]
  MIC: 1 µg/mL (≈ 2.44 µM)
Klebsiella pneumoniae
  MIC: 2 µg/mL (≈ 4.88 µM)
Escherichia coli [13]
  MIC50: 0.5 µg/mL (≈ 1.22 µM)
  MIC90: 1 µg/mL (≈ 2.44 µM)
  MIC: 0.25 to 1 µg/mL (≈ 0.611 to 2.44 µM)
Escherichia coli [14]
  MIC: 3.1 µg/mL (≈ 7.57 µM)
Acinetobacter baumannii [15]
  MIC: 7.8 µg/mL (≈ 19.1 µM)
Acinetobacter baumannii [16]
  MIC50: 2 µg/mL (≈ 4.88 µM)
  MIC90: 8 µg/mL (≈ 19.5 µM)
  MIC: 0.12 to 16 µg/mL (≈ 0.293 to 39.1 µM)
Acinetobacter baumannii [17]
  MIC: 3.9 µg/mL (≈ 9.53 µM)
Acinetobacter baumannii [18]
  MIC50: 2 µg/mL (≈ 4.88 µM)
  MIC90: 8 µg/mL (≈ 19.5 µM)
  MIC: 0.12 to 16 µg/mL (≈ 0.293 to 39.1 µM)
Escherichia coli [19]
  MIC50: 0.5 µg/mL (≈ 1.22 µM)
  MIC90: 1 µg/mL (≈ 2.44 µM)
  MIC: 0.25 to 1 µg/mL (≈ 0.611 to 2.44 µM)
Escherichia coli [20]
  Ratio: 2 - 4

## CC(C)NCc1cc2cc3c(cc2n1C)CCCc1c-3[nH]c(=O)c(C(=O)O)c1O
Mus musculus [21]
  AUC: 1810 ng·h/mL
Escherichia coli [1]
  survival at 20 mg/kg: 83%
Escherichia coli [2]
  MIC50: 0.5 µg/mL (≈ 1.26 µM)
  MIC90: 1 µg/mL (≈ 2.53 µM)
Acinetobacter baumannii [3]
  MIC50: 2 µg/mL (≈ 5.06 µM)
  MIC90: 16 µg/mL (≈ 40.5 µM)
  MIC: 0.25 to 32 µg/mL (≈ 0.632 to 80.9 µM)
Acinetobacter baumannii [4]
  MIC50: 2 µg/mL (≈ 5.06 µM)
  MIC90: 16 µg/mL (≈ 40.5 µM)
  MIC: 0.25 to 32 µg/mL (≈ 0.632 to 80.9 µM)
Acinetobacter baumannii [5]
  MIC50: 2 µg/mL (≈ 5.06 µM)
  MIC90: 16 µg/mL (≈ 40.5 µM)
  MIC: 0.25 to 32 µg/mL (≈ 0.632 to 80.9 µM)
Escherichia coli [6]
  MIC: 0.78 µg/mL (≈ 1.97 µM)
[22]
  bioavailability: 44%
Escherichia coli [7]
  MIC50: 0.5 µg/mL (≈ 1.26 µM)
  MIC90: 1 µg/mL (≈ 2.53 µM)
  MIC: 0.25 to 1 µg/mL (≈ 0.632 to 2.53 µM)
Acinetobacter baumannii [8]
  MIC50: 2 µg/mL (≈ 5.06 µM)
  MIC90: 16 µg/mL (≈ 40.5 µM)
Escherichia coli [9]
  MIC50: 0.5 µg/mL (≈ 1.26 µM)
  MIC90: 1 µg/mL (≈ 2.53 µM)
  MIC: 0.25 to 1 µg/mL (≈ 0.632 to 2.53 µM)
[10]
  Fu: 0.16
Escherichia coli [11]
  MIC: 3.1 µg/mL
Escherichia coli [12]
  MIC: 0.39 µg/mL (≈ 0.986 µM)
Klebsiella pneumoniae
  MIC: 0.78 µg/mL (≈ 1.97 µM)
Escherichia coli [13]
  MIC50: 0.5 µg/mL (≈ 1.26 µM)
  MIC90: 1 µg/mL (≈ 2.53 µM)
  MIC: 0.25 to 1 µg/mL (≈ 0.632 to 2.53 µM)
Escherichia coli [14]
  MIC: 1.6 µg/mL (≈ 4.05 µM)
Acinetobacter baumannii [15]
  MIC: 0.78 µg/mL (≈ 1.97 µM)
Mus musculus [23]
  Vdss: 69 L/kg
Acinetobacter baumannii [16]
  MIC50: 2 µg/mL (≈ 5.06 µM)
  MIC90: 16 µg/mL (≈ 40.5 µM)
  MIC: 0.25 to 32 µg/mL (≈ 0.632 to 80.9 µM)
Acinetobacter baumannii [17]
  MIC: 0.78 µg/mL (≈ 1.97 µM)
Acinetobacter baumannii [18]
  MIC50: 2 µg/mL (≈ 5.06 µM)
  MIC90: 16 µg/mL (≈ 40.5 µM)
  MIC: 0.25 to 32 µg/mL (≈ 0.632 to 80.9 µM)
Escherichia coli [19]
  MIC50: 0.5 µg/mL (≈ 1.26 µM)
  MIC90: 1 µg/mL (≈ 2.53 µM)
  MIC: 0.25 to 1 µg/mL (≈ 0.632 to 2.53 µM)
Escherichia coli [20]
  Ratio: 4 - 16
Mus musculus [24]
  beta t1/2: 11 h

## O=C(O)c1cn(C2CC2)c2cc(N3CCNCC3)c(F)cc2c1=O [CIPROFLOXACIN]
Escherichia coli [25]
  Activity: Dose-dependent effect
[26]
  IC50: 190 nM
Acinetobacter baumannii [27]
  Activity: Dose-dependent effect

## CCc1c(-c2ccc3c(c2)cc(CN2CCC2)n3C)[nH]c(=O)c(C(=O)O)c1O
Acinetobacter baumannii [28]
  Activity: 2 log10CFU
Escherichia coli [25]
  Activity: Dose-dependent effect
Escherichia coli [6]
  MIC: 0.39 µg/mL (≈ 1.02 µM)
Escherichia coli [11]
  MIC: 1.6 µg/mL
Escherichia coli [12]
  MIC: 1.6 µg/mL (≈ 4.19 µM)
Klebsiella pneumoniae
  MIC: 0.78 µg/mL (≈ 2.04 µM)
Escherichia coli [14]
  MIC: 1.6 µg/mL (≈ 4.19 µM)
Acinetobacter baumannii [15]
  MIC: 6.3 µg/mL (≈ 16.5 µM)
Acinetobacter baumannii [17]
  MIC: 0.39 µg/mL (≈ 1.02 µM)
Escherichia coli [29]
  Activity: 3 log10CFU
Acinetobacter baumannii [27]
  Activity: Dose-dependent effect
